# Compound activity from PubChem BioAssay.
# Rows were chosen to be rich in hits. Some 4.8% of all compounds tested hit in one or more screens of this group.
# CHOP UPR activ = activators of apoptotic CHOP UPR arm, primary screen, cell-based, CHO-CHOP luciferase reporter, luminescence, uHTS. UPR activation; percent of tunicamycin response over DMSO baseline. 330,000 compounds, 0.34% hits. AID 449763, 2010. activation, % at 10 µM;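 active = at 10 µM dose, activation of 40% or more, normalized to positive control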
#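 Test system: CHO CHOP reporter cells. Input: 500 CHO-CHOP cells per well. Medium: F12 with 10% FBS. Technique: luciferase luminescence. Measure: percent activation relative to tunicamycin control. Dosing: 10 µM compound, 0.5% DMSO. Timing: 16-18 h cell attachment, then 6 h compound exposure, 37 °C.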
# XBP1 UPR activ = activators of adaptive XBP1 UPR arm, primary screen, cell-based, CHO-XBP1 luciferase reporter, luminescence, uHTS; IRE1-XBP1 UPR activation; percent of tunicamycin response, DMSO as zero; activation, % at 20 µM; 330,000 compounds, 0.33% hits; AID 463104, 2010;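 active = versus positive control, 20 µM dose yields 30% or more activation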
#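 Material – CHO cell line with stable XBP1 luciferase reporter · Buffer or medium – F12 plus 10% FBS · Compound – single point, 20 µM final compound, 1% DMSO · Schedule – 16-18 h cell attachment at 37 °C, then 6 h compound exposure · Signal – Steady-Glo luminescence read · Benchmarks – high control tunicamycin 10 µg/mL final, low control DMSO vehicle only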
# Mdm2-MdmX inh = inhibitors of human Mdm2-MdmX association, primary screen, cell-based, luminescence, split luciferase, SaOS-2, uHTS | Protein Mdm4 (Homo sapiens) + E3 ubiquitin-protein ligase Mdm2 (Homo sapiens), … | SaOS-2 split-luciferase Mdm2/MdmX complementation | inhibition, % at 8 µM | 330,000 compounds, 3% hits | AID 485346, 2010;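 active = inhibition of at least 50% at 8 µM in the primary screen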
# Target sequence (O15151 whole entry, looked up): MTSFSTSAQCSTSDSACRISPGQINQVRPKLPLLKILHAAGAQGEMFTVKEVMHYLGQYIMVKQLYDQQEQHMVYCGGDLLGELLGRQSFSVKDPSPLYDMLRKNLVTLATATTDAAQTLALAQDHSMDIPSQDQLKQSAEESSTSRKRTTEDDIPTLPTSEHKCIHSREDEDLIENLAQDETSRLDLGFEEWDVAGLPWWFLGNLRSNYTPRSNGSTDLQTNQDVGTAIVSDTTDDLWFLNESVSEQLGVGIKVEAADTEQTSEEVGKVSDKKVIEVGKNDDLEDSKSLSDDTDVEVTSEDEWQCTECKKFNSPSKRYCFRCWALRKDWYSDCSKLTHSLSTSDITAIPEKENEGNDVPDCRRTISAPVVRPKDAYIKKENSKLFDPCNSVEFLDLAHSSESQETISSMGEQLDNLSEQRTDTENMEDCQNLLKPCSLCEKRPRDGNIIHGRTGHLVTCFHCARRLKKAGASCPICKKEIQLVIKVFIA
# Target sequence (Q00987 whole entry, looked up): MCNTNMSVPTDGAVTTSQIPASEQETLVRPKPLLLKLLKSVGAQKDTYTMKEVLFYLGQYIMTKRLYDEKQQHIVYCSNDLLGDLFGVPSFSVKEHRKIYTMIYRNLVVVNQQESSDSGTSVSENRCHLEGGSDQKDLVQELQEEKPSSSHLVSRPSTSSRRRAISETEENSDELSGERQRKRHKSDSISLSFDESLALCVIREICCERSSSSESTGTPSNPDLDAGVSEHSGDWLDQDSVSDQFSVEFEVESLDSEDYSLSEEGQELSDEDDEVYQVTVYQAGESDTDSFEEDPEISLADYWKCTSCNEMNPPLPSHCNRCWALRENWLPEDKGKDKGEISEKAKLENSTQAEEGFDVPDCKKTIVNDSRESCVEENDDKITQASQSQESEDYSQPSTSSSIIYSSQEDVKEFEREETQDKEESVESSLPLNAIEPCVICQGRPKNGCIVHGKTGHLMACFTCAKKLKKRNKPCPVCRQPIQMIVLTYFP
# SKKanGAS inh = S. pyogenes SKKanGAS growth inhibitors in kanamycin, primary screen, streptokinase expression inhibitor project, SKKanGAS strain, BacTiter-Glo luminescence. 300,000 compounds, 1.3% hits. AID 1662, 2009. inhibition, % at 7.5 µM. 6 h;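 active = mean replicate score, as percent of positive control median, at least 50; inconclusive = mean below 50 but one replicate at or above 50; inactive = mean and every replicate below 50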;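 also: strain carries kanamycin resistance gene driven by streptokinase promoter and grows in 40 µg/ml kanamycin; loss of luminescence reflects streptokinase promoter inhibition or plain growth inhibition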
# Beta apoptosis = inhibitors of cytokine-induced beta cell apoptosis, primary screen, luminescence. INS-1E cytokine-induced death, ATP luminescence, 48 h; percent of positive-control rescue, neutral wells zero. protection from apoptosis, % (no concentration beside the values). 300,000 compounds, 0.8% hits. AID 435005, 2010;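 active = Every replicate reaches about 75%, or at least half do and their mean reaches it too, limit read from the data; inconclusive = At least half of replicates reach the limit but their mean does not; inactive = Under half of replicates reach the limit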;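 also: higher means more ATP so stronger rescue from cytokine killing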
# CSC inhib = cancer stem cell viability inhibitors, primary screen, luminescence; cancer stem cell-like cells viability; 300,000 compounds, 1.1% hits; AID 2717, 2010; inhibition, % at 7.5 µM; in the data active = inhibition above about 75%; inconclusive = no clear call, values can overlap the other calls; tested in HMLE shEcad cells
# Mdm2-MdmX conf = Mdm2-MdmX complex disruptors, retested hits, confirmation, luminescence, single concentration. inhibition, % at 8 µM. AID 489028, 2010. shares compounds with Mdm2-MdmX inh. Mdm2-MdmX binding, luminescent assay. 10,000 compounds, 55% hits; in the data active = inhibition above about 40%
# Full FLuc ctr = full-length luciferase signal inhibition, confirmation, counter-screen for Mdm2/MdmX interaction inhibitor project, cell-based, single concentration, SaOS-2 | shares compounds with Mdm2-MdmX inh | inhibition, % at 8 µM | SaOS-2 full-length luciferase counterscreen, luminescence | 6,200 compounds, 77% hits | AID 504607, 2011;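 active = mean inhibition at 8 µM reaching about 37%, which flags the compound as non-specific, limit read from the data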;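 also: p53-null SaOS-2 cells with luciferase driven by a doxycycline-inducible promoter; compound on cells about two nights before reading with doxycycline added after day one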
# Hits are given with their value; - = inactive; ? = inconclusive; . = not tested or not shown.
SMILES,CHOP UPR activ,XBP1 UPR activ,Mdm2-MdmX inh,SKKanGAS inh,Beta apoptosis,CSC inhib,Mdm2-MdmX conf,Full FLuc ctr
O=C1/C(=C/c2ccc(O)c(O)c2)SC(=S)N1Nc1ccccc1,.,.,.,-,.,.,.,.
Cc1ccc2c(c1)c1nnc(SCC(=O)Nc3ccc(N(C)C)cc3)nc1n2CC(=O)O,-,-,-,-,-,-,.,.
Cc1c(C)n(CCN(C)C)c2ncnc(NCc3ccccc3)c12,-,-,-,-,-,-,.,.
O=C(CCl)Nc1ccc(S(=O)(=O)NC2=NCCCCC2)cc1,-,-,-,.,-,-,.,.
O=C(CN1CCN(S(=O)(=O)c2ccccc2)CC1)Nc1ccccc1C(=O)c1ccccc1,-,-,-,-,-,-,.,.
CC1CCC2(CC1)NC(=O)N(CC(=O)Nc1ccc(F)cc1)C2=O (stereo unspecified),-,-,-,.,-,.,.,.
COc1ccc(NC(=O)Nc2cc(C(=O)O)ccc2N2CC3CC(C2)c2cccc(=O)n2C3)c(OC)c1 (stereo unspecified),-,-,-,-,-,-,.,.
COc1ccc(Nc2nc(N)c(C(=O)c3ccc(OC)cc3)s2)cc1,-,-,50,-,-,-,59,60
Cn1c(=O)c2[nH]c(N3CCN(c4ccccc4)CC3)nc2n(C)c1=O,-,-,67,-,-,-,-,67
CCCOc1ccc(C(=O)CCNC(Cc2c[nH]c3ccccc23)C(=O)O)cc1 (stereo unspecified),-,-,87,-,-,-,-,.
O=C(N[C@H]1C/C=C\C[C@@H](CC(=O)N(CCO)Cc2ccccc2)C(=O)NC[C@H](c2ccccc2)OC1=O)OCC1c2ccccc2-c2ccccc21,-,-,58,.,-,104,-,.
CN1CCN(Cc2c(C(=O)N/N=C/c3cccc(Br)c3)nnn2-c2nonc2N)CC1,-,-,83.8,-,-,-,-,.
COc1ccc(CNC(=O)CCSCc2cccc(F)c2)cc1,-,-,-,-,-,-,.,.
COc1cc(S(=O)(=O)Nc2ccccc2)ccc1N=Cc1c(C)[nH]n(-c2ccc(C)cc2)c1=O,-,-,67.3,-,-,-,-,.
COc1ccc(-n2ncc3c2CC(C)(C)CC3NC(=O)CCn2cncn2)cc1 (stereo unspecified),-,-,-,-,-,-,.,.
CC(C)(C)OC(=O)C[C@@H]1C/C=C\C[C@H](CC(=O)N(CCO)Cc2ccccc2)C(=O)N[C@H](C(C)(C)C)COC1=O,-,-,-,.,-,-,.,.
O=C(NC(Nc1cc(C(F)(F)F)ccc1Cl)C(=O)c1ccccc1)c1ccccc1 (stereo unspecified),-,-,52,-,-,-,-,.
CCOC(=O)[C@@H]1[C@H]2COc3ccccc3[C@@H]2N2C(=O)N(c3cccc(Cl)c3)C(=O)[C@@]12C,-,-,-,-,-,-,.,.
CC(=O)Nc1nc2cc([N+](=O)[O-])ccc2s1,-,-,-,.,-,-,.,.
CCSCCc1nnc(NC(=O)Nc2cccc(C(F)(F)F)c2)s1,-,-,94.9,-,118.9,-,95.2,49.6
CC(C)(C)C(=O)/C(=C/c1ccc(Cl)cc1)n1cncn1,-,-,98.9,-,-,-,99.5,-
O=C1N/C(=C/c2cccs2)C(=O)N1Cc1ccc(Br)cc1,-,-,54,-,-,-,-,.
CCc1nnc(NC(=O)C2Cc3ccccc3CN2S(=O)(=O)CC)s1 (stereo unspecified),-,-,-,-,-,-,.,.
N/C(=N\OC(=O)c1ccc(Cl)cc1Cl)c1ccccn1,-,-,51.7,-,109.7,-,-,52.7
Cc1cc(Cn2nnc(-c3ccc(Br)cc3)n2)cc(C)c1O,-,-,-,.,-,-,.,.
SMILES,CHOP UPR activ,XBP1 UPR activ,Mdm2-MdmX inh,SKKanGAS inh,Beta apoptosis,CSC inhib,Mdm2-MdmX conf,Full FLuc ctr
O=C(Nc1ccc(-c2noc(CCc3ccccc3)n2)cc1)c1cccnc1,-,-,-,-,.,-,.,.
Cc1ccc(-n2ncc(C(=O)Nc3ccc(Cl)cc3)c2C2CCNCC2)cc1C,-,-,61,-,-,-,54,77
COc1cccc(C2C3=C(CCCC3=O)NC3=C2C(=O)c2ccccc23)c1 (stereo unspecified),-,-,-,-,-,-,.,.
Cc1ccccc1NC(=O)NNC(=O)COc1ccc2ccccc2c1,-,-,-,-,-,-,.,.
COC(=O)COc1c(Cl)cc(Cl)c2ccc(C)nc12,-,-,-,-,-,-,.,.
COc1ccc(S(=O)(=O)N2CCCCCC2)cc1C(=O)N(C)Cc1ccc(F)cc1,-,-,-,-,-,-,.,.
COCCC(=O)N1CCC(Oc2ccc(C(=O)N3CCC(N(C)C)C3)cc2)CC1 (stereo unspecified),-,-,-,-,-,-,.,.
COc1cc2[nH]c(=O)n(CCC(=O)N3CCN(c4cc(Cl)ccc4C)CC3)c(=O)c2cc1OC,-,-,75.3,-,-,-,-,.
Cc1cc(C(=O)COC(=O)c2cccc(NS(C)(=O)=O)c2)c(C)n1CC1CCCO1 (stereo unspecified),-,-,70,.,-,-,74,97
C=CCN1C(=O)C2(OCCO2)c2cc(C)ccc21,-,-,-,-,-,-,.,.
CCOC(=O)Cc1csc(N/N=C\c2ccc(N(C)C)cc2)n1,-,-,-,-,-,-,.,.
COc1nc(N)c(C#N)c(-c2ccc(N(C)CCC#N)cc2)c1C#N,-,-,73.2,-,-,-,46.6,81.9
CC1CCCC(C)N1CCNC(=O)CCc1nnc2n(Cc3ccccc3)c(=O)c3ccccc3n12 (stereo unspecified),-,-,-,-,-,-,.,.
O=C(CSc1nc(Cc2ccccc2)nc2ccccc12)Nc1nc2c(s1)CCCC2,-,-,-,-,.,.,.,.
Cc1cccc2sc(NC(=O)c3cccc(S(=O)(=O)N4CCc5ccccc54)c3)nc12,-,-,-,-,-,-,.,.
c1ccc(-n2c(-c3cccs3)nc3nc4ccccc4nc32)cc1,-,-,-,-,-,-,.,.
